H69AR inhibit = blocks growth of human H69AR lung tumor cells. H69AR lung tumor viability, ATP luminescence, 72 h; active compounds read low. viability, % at 10 µM. actives 6% (n = 85,000). AID 598;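 active means viability at or below 40%; inactive means viability above 40%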;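 further: multidrug resistant small cell line overexpressing MRP-1 efflux transporter; 100% = mean luminescence of untreated control wells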
HCT116 bCat-KO = beta-catenin-lacking colon tumor cell growth suppression | HCT116 beta-catenin knockout viability, CellTiter-Glo, 60 h; active compounds read low | viability, % at 10 µM | actives 1.5% (n = 140,000) | AID 818;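 active means viability at or under a set limit, the compound median less 4 SD, cut at about 6% in these data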;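 further: 0% = Hyamine 1622 control at 20 µM and 100% = untreated cell control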
HUVEC prolif 384 = blocks proliferation of human endothelial cells | HUVEC proliferation, CellTiter-Glo luminescence, 72 h; active compounds read low | viability, % at 10 µM (by protocol) | AID 648 | actives 1.1% (n = 86,000);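 active means viability at or below 30%; inactive means viability above 30%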;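 further: 100% = median luminescence of DMSO-only cell control wells on each plate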
Fibroblast inh = blocks proliferation of human lung fibroblasts. LL 47 human lung fibroblast viability, ATP luminescence; active compounds read low. actives 1.1% (n = 85,000). viability, % at 10 µM;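 active means viability at or below 50% in the single dose screen; inactive means viability above 50%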;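 further: compound exposure lasted 72 h before the ATP readout; 100% = median luminescence of untreated cell-only wells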
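Times – overnight cell rest, 72 h compound treatment at 37 °C · Test system – human lung fibroblast line LL 47, low passage · Amount – 1,150 cells in each well · Controls – cell-only wells, no compound · Doses – 0.1% DMSO in all compound wells · Measured by – CellTiter-Glo luminescence · Buffer or medium – IMEM plus 15% FBS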
HCT116 PTEN-null = PTEN-deleted cell growth suppression | HCT116 PTEN-null viability, CellTiter-Glo, 60 h; active compounds read low | AID 827 | viability, % at 10 µM | actives 1.2% (n = 140,000);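 active means viability at or below a set limit, 4 SD under the median of all tested compounds, cut at about 3.7% in these data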;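 further: PTEN knockout HCT116 line with beta catenin targeted HCT116 as companion control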
Pyk2 oligo antag = blocks oligomerization of human Pyk2 in cells; z-score (the deposit names both 25 µM and 10 µM); Q293 cells, Pyk2 FERM NanoBiT luminescence; active compounds read low; Q14289; actives 0.83% (n = 99,000);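 active means Z-score of -3 or lower, scaled per plate to the spread of control and sample wells; inactive means z-score above -3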;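 further: negative z-score means lost luminescence so less FERM oligomerization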
* = called active by the depositor; · = no result shown. The entries come from a sample that favours hits as a whole.

SMILES | H69AR inhibit | HCT116 bCat-KO | HUVEC prolif 384 | Fibroblast inh | HCT116 PTEN-null | Pyk2 oligo antag
CC1(C)CC(=O)C(N=Nc2cc(Cl)c(Cl)c(Cl)c2)=C(O)C1 | · | 97.5 | · | · | 92.6 | -0.49
Cc1cccc(N2CCN(C(=O)c3ccc(Cl)c(S(=O)(=O)NCc4ccco4)c3)CC2)c1C | 20.7* | 10.5 | 54.8 | 67.8 | 8.7 | -0.78
CC1CC(C(F)F)n2nc(C(=O)Nc3sc4c(c3C#N)CCC(C(C)(C)C)C4)nc2N1 (stereo not given) | 18.1* | 80.5 | 20.6* | 52.8 | 71.2 | -0.09
Cc1ccc(CN2C3=NCCCN3c3ccccc32)cc1 | 67.9 | 65.2 | 84.8 | 94.2 | 63.2 | 0.24
CCOC(=O)N1CCC(NC(=O)c2ccc3c(c2)N(C)CCS3)CC1 | 37.3* | 97.4 | 84.1 | 94.2 | 90.8 | -0.28
O=C(Nc1nnc(-c2cccs2)o1)c1cccc(C(F)(F)F)c1 | 23.4* | 12.9 | 39.3 | 68.7 | 7.7 | ·
COc1ccccc1[C@@H]1C(c2cccc(Cl)c2)=NN(c2ccc(Br)cc2)[C@H]1C(=O)N1CCOC1=O | · | 71.9 | · | · | 67.1 | ·
COc1cc2c(cc1OC)C(c1ccccc1)N(C(=O)CCl)CC2 (stereo not given) | · | 1.9* | · | · | 2.0* | -0.29
Cc1ccc(C(=O)N/N=C\c2ccc([N+](=O)[O-])s2)cn1 | · | 2.4* | · | · | 2.6* | ·
CCOC(=O)C1=C(Cc2ccc(C)cc2)C(=O)c2ccccc2C1=O | 2.0* | 80.1 | 17.5* | 72.8 | 77.6 | ·
O=C(CCc1ccccc1)NC(NC(=S)Nc1cccc(Cl)c1)C(Cl)(Cl)Cl (stereo not given) | 93.7 | 99.8 | 101.0 | 100.0 | 96.2 | -1.65
Cc1cc(C(=O)NCCN2CCN(c3cccc(Cl)c3)CC2)n(-c2ccccc2)n1 | 29.1* | 9.5 | 52.9 | 58.1 | 18.9 | ·
COc1cc2[nH]c(=O)n(CCC(=O)N3CCN(c4cccc(C)c4C)CC3)c(=O)c2cc1OC | 2.4* | 96.2 | 44.1 | 88.8 | 98.9 | 0.11
CCc1nc(N2CCN(C(=O)c3ccccc3)CC2)c(C#N)c2c1COC(C)(C)C2 | 72.8 | 60.8 | 80.2 | 95.9 | 60.4 | -0.45
CCc1ccccc1NC(=O)CC(O)(C(=O)OC)C(F)(F)F (stereo not given) | 96.0 | 97.5 | 93.7 | 103.0 | 88.6 | -0.07
CCOC(=O)N1CCC(NC(=O)CNS(=O)(=O)c2ccc(Br)s2)CC1 | 23.1* | 86.3 | 73.8 | 89.7 | 81.1 | 0.47
CCCCCC(=O)N/N=C(\C)c1ccccn1 | · | 4.3* | · | · | 5.2 | -0.32
C[C@@H](NC(=O)c1coc(=O)c(Br)c1)c1ccccc1 | 3.7* | 86.0 | 82.6 | 54.3 | 81.2 | 0.36
CC(C)(C)OC(=O)N[C@@H](Cc1ccccc1)c1nnc(S(=O)(=O)Cc2cccc(F)c2)o1 | 1.0* | 78.8 | 55.5 | 19.9* | 82.9 | ·
COc1cccc2[nH]c3c(Cl)ncnc3c12 | · | 86.8 | · | · | 95.6 | ·
Cc1cc(C)n(-c2nc(-n3nc(C)cc3C)c3c4c(sc3n2)COC(C)(C)C4)n1 | 25.6* | 94.2 | 105.8 | 87.1 | 91.3 | ·
CCc1ccc(CN(C)CC(=O)Nc2ccccc2[N+](=O)[O-])cc1 | · | 92.9 | · | · | 93.5 | ·
O=C(CSc1nnc2c3cc(F)ccc3nc(-c3ccccc3)n12)N1CCOCC1 | 83.6 | · | 57.4 | 86.6 | · | ·
O=Cc1c(Sc2ccccn2)nc2ccccn2c1=O | 21.7* | 77.6 | 85.4 | 102.0 | 81.0 | -0.44
CSc1nc2ccc(Nc3nc(N4CCOCC4)nc(N4CCOCC4)n3)cc2s1 | 40.2 | 88.2 | 50.3 | 84.8 | 78.5 | -3.39*
SMILES | H69AR inhibit | HCT116 bCat-KO | HUVEC prolif 384 | Fibroblast inh | HCT116 PTEN-null | Pyk2 oligo antag
c1ccc(-n2c(SCC3CCCCO3)nnc2-c2cccs2)cc1 (stereo not given) | 84.4 | 84.3 | 90.5 | · | 86.7 | -2.12
COc1ccccc1N1CCN(C(=O)COc2ccc(Cl)cc2Br)CC1 | 16.6* | 81.7 | 67.9 | 97.3 | 68.8 | 0.3
COc1ccc(OC)c2sc(NC(=O)CCSc3ccccc3)nc12 | 46.6 | 75.8 | 59.3 | 89.3 | 77.9 | ·
COC(=O)c1cc2sccc2n1CC(=O)Nc1cccc(SC)c1 | 76.1 | 87.6 | 84.3 | 91.5 | 95.8 | -3.56*
O=C(CNS(=O)(=O)c1ccccc1)Nc1ccc(C(F)(F)F)cc1 | 92.4 | 74.3 | 100.5 | 100.5 | 78.3 | -0.27
Cc1ccc(NC(=O)C(=O)NCc2ccc(/C=C(/C#N)C(=O)NCc3cccnc3)o2)cc1C | · | 73.3 | · | · | 80.6 | ·
CCn1c(COc2ccc3c(c2)CCCC3)nnc1SCC(=O)Nc1nccs1 | 98.7 | 95.4 | 78.1 | 98.2 | 94.4 | 0.39
O=C(NC(NCc1cccnc1)C(Cl)(Cl)Cl)c1cccc2ccccc12 (stereo not given) | · | 65.0 | · | · | 65.7 | ·
CC[C@@H](C)[C@H](NC(=O)OC(C)(C)C)c1nnc(S(=O)(=O)Cc2cc(C)ccc2C)o1 | 0.2* | 2.8* | 38.9 | 13.9* | 3.8* | -0.6
CCOC(=O)c1cc[n+](CC(=O)c2ccc(F)cc2)cc1 | · | 102.3 | · | · | 99.4 | ·
CN1c2ccccc2C(C)(C)C12CC(CCl)=NO2 (stereo not given) | 4.5* | 81.5 | 90.1 | 95.8 | 82.4 | 0.49
COc1cccc(OCC(=O)Nc2c(C(=O)Nc3ccc(OC)cc3OC)oc3ccccc23)c1 | 20.6* | · | 31.9 | 76.8 | · | ·
O=C(CSc1nc2ccc(Nc3nc(N4CCOCC4)nc(N4CCOCC4)n3)cc2s1)N1CCOCC1 | · | 58.4 | · | · | 54.5 | ·
COC(=O)c1ccc2c(=O)[nH]c(CN3c4ccccc4CC3C)nc2c1 (stereo not given) | 51.0 | 96.1 | 84.1 | 100.3 | 92.3 | -1.31
CS(=O)c1nc(-c2ccc(Br)cc2)cc(-c2ccccc2)c1C#N (stereo not given) | 1.5* | 1.8* | 9.9* | 6.6* | 1.8* | -2.69
Cn1c(N)c(C(=O)COC(=O)c2cc(C3CC3)nc3ccccc23)c(=O)n(Cc2ccccc2)c1=O | · | 79.3 | · | · | 85.8 | ·
CN1CCc2c(sc3nc(SCC(=O)N4CCOCC4)nc(N)c23)C1 | 89.2 | 87.6 | 98.2 | 96.3 | 90.5 | 0.9
CCOC(=O)c1sc(NC(=O)c2ccc(S(=O)(=O)N3CCCCC3)cc2)nc1-c1ccccc1 | · | 53.4 | · | · | 46.0 | ·
N#CC1=C(N)C(C#N)(C#N)C2(CCC3(CC2)OCCO3)C2CC3(CC=C12)OCCO3 (stereo not given) | 96.7 | 91.5 | 93.8 | 108.0 | 92.1 | 1.42
Cc1c(C(=O)OCc2ccccc2)[nH]c2c1C(=O)CC(c1ccco1)C2 (stereo not given) | 25.6* | 14.7 | 22.1* | 27.3* | 16.1 | ·
COP(=O)(OC)c1nc(-c2ccccc2)oc1N1CCOCC1 | · | 91.4 | · | · | 96.8 | ·
O=[N+]([O-])c1ccc(Sc2ccccc2)nc1 | · | 102.0 | · | · | 99.6 | ·
O=C(Nc1ccc(O)c(-c2nc3ccccc3s2)c1)c1cccs1 | · | 91.1 | · | · | 100.0 | ·
CCc1ccc2[nH]c(=O)c(CN(Cc3ccccc3)C(=O)Nc3ccccc3OC)cc2c1 | 38.7* | 45.0 | 81.9 | 49.2* | 43.9 | -2.01

High-throughput results: PubChem, several laboratories
